Results from ChEMBL document CHEMBL4196178, “Structure-Based Drug Design of Potent Pyrazole Derivatives against Rhinovirus Replication” (J Med Chem, 2018).
Active and inactive are the calls of the source. The rule behind the calls is not given here.

Key:
[1] = target: T1, VP1 capsid protein (Human rhinovirus sp.) (UniProt Q7T664); experiment: Inhibition of Rhinovirus B14 capsid infected in human HeLa Rh cells assessed as number of wells with full cytopathic effect at 4 times EC50 concentration after 1st passage measured after 3 days by MTS assay relative to control; type: cell-based; design: scale not given: the % may be the effect or the level left
T1 sequence (whole entry): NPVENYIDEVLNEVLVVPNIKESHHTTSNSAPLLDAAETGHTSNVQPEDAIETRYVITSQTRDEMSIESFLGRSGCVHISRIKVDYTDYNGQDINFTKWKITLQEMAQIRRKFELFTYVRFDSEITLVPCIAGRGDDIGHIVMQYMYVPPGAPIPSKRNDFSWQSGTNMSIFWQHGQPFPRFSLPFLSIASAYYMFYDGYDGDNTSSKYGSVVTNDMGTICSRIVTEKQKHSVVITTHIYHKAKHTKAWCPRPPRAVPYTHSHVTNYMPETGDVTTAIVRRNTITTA
Method in brief: (§1)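 Confluent HeLa cells were infected with wild-type RV-B14 with compound present at 1x, 2x or 4x in vitro EC₅₀, n=4 wells. Supernatant was diluted 1:10 onto fresh HeLa cells with compound, for four passages. Value is percentage of wells with full CPE.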

[2] = Selectivity index, ratio of CC50 for human HeLa Rh cells to EC50 for Rhinovirus B14 capsid infected in human HeLa Rh cells; type: toxicity, cell-based; conditions: read-out: Ratio CC50/EC50
Method in brief: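 SI = CC₅₀/EC₅₀ for RV-B14 in HeLa Rh cells, both from the same 3-day 35 °C MTS CPE assay. CC₅₀ was obtained by light-microscope scoring of compound-treated uninfected cells, and EC₅₀ from MTS dose-response. Both values were derived by logarithmic interpolation and reported as median ± median absolute deviation.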

[3] = target: T1, VP1 capsid protein (Human rhinovirus sp.); experiment: Inhibition of Rhinovirus B14 capsid infected in human HeLa Rh cells assessed as number of wells with full cytopathic effect at 4 times EC50 concentration after 3rd passage measured after 3 days by MTS assay relative to control; type: cell-based; design: scale not given: the % may be the effect or the level left; method in brief: as §1
[4] = target: T1, VP1 capsid protein (Human rhinovirus sp.); experiment: Inhibition of capsid of VP1 A150V mutant harboring Rhinovirus B14 assessed as reduction of virus induced cytopathic effect at 2 times EC50 concentration after 4th passage measured after 3 days by MTS assay
Method in brief: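 After four passages of RV-B14 on HeLa cells with compound at 1x, 2x or 4x in vitro EC₅₀ (supernatant transferred 1:10 each passage), virus harvested at passage 4 was sequenced for the VP1 region by Sanger sequencing.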

[5] = target: T1, VP1 capsid protein (Human rhinovirus sp.); experiment: Inhibition of capsid of VP1 C199W mutant harboring Rhinovirus B14 assessed as reduction of virus induced cytopathic effect at 1 times EC50 concentration after 4th passage measured after 3 days by MTS assay
[6] = target: T1, VP1 capsid protein (Human rhinovirus sp.); experiment: Inhibition of Rhinovirus B14 capsid infected in human HeLa Rh cells assessed as number of wells with full cytopathic effect at EC50 concentration after 3rd passage measured after 3 days by MTS assay relative to control; type: cell-based; design: scale not given: the % may be the effect or the level left; method in brief: as §1
[7] = target: T1, VP1 capsid protein (Human rhinovirus sp.); experiment: Inhibition of Rhinovirus B14 capsid infected in human HeLa Rh cells assessed as number of wells with full cytopathic effect at 4 times EC50 concentration after 4th passage measured after 3 days by MTS assay relative to control; type: cell-based; design: scale not given: the % may be the effect or the level left; method in brief: as §1
rhinovirus B14 [8] = experiment: Antiviral activity against Rhinovirus B14 infected in human HeLa Rh cells assessed as reduction in viral replication at 1 uM administered at the time of infection measured after 8 hrs post infection by RT-qPCR analysis; type: functional, organism-based
Method in brief: (§2)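 HeLa Rh cells adhered overnight, then given 1 µM compound 2 h before, at, or 2, 4 or 6 h after RV-B14 infection. Untreated infected cells served as controls. Cells lysed at 8 h post-infection, DNases heat-inactivated at 75 °C for 15 min. Intracellular viral RNA measured by SYBR one-step qRT-PCR against a gBlock standard series, reported as genome equivalents per sample.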

rhinovirus B14 [9] = experiment: Antiviral activity against Rhinovirus B14 infected in human HeLa Rh cells assessed as reduction in viral replication at 1 uM administered at >= 2 hrs post infection measured after 8 hrs post infection by RT-qPCR analysis; type: functional, organism-based; method in brief: as §2
[10] = target: T1, VP1 capsid protein (Human rhinovirus sp.); experiment: Inhibition of Rhinovirus B14 capsid infected in human HeLa Rh cells assessed as reduction in viral replication at 1 uM administered 2 hrs before infection measured after 8 hrs post infection by RT-qPCR analysis; type: cell-based; method in brief: as §2
[11] = target: T1, VP1 capsid protein (Human rhinovirus sp.); experiment: Inhibition of capsid of VP1 A150V mutant harboring Rhinovirus B14 assessed as reduction of virus induced cytopathic effect at 4 times EC50 concentration after 4th passage measured after 3 days by MTS assay
[12] = target: T1, VP1 capsid protein (Human rhinovirus sp.); experiment: Inhibition of Rhinovirus B14 capsid infected in human HeLa Rh cells assessed as number of wells with full cytopathic effect at EC50 concentration after 2nd passage measured after 3 days by MTS assay relative to control; type: cell-based; design: scale not given: the % may be the effect or the level left; method in brief: as §1
[13] = target: T1, VP1 capsid protein (Human rhinovirus sp.); experiment: Inhibition of capsid of VP1 V191E mutant harboring Rhinovirus B14 assessed as reduction of virus induced cytopathic effect at 2 times EC50 concentration after 4th passage measured after 3 days by MTS assay
[14] = target: T1, VP1 capsid protein (Human rhinovirus sp.); experiment: Inhibition of Rhinovirus B14 capsid infected in human HeLa Rh cells assessed as number of wells with full cytopathic effect at 2 times EC50 concentration after 2nd passage measured after 3 days by MTS assay relative to control; type: cell-based; design: scale not given: the % may be the effect or the level left; method in brief: as §1
[15] = target: T1, VP1 capsid protein (Human rhinovirus sp.); experiment: Inhibition of Rhinovirus B14 capsid infected in human HeLa Rh cells assessed as number of wells with full cytopathic effect at 2 times EC50 concentration after 1st passage measured after 3 days by MTS assay relative to control; type: cell-based; design: scale not given: the % may be the effect or the level left; method in brief: as §1
[16] = target: T1, VP1 capsid protein (Human rhinovirus sp.); experiment: Inhibition of Rhinovirus B14 capsid infected in human HeLa Rh cells assessed as number of wells with full cytopathic effect at 2 times EC50 concentration after 3rd passage measured after 3 days by MTS assay relative to control; type: cell-based; design: scale not given: the % may be the effect or the level left; method in brief: as §1
[17] = target: T1, VP1 capsid protein (Human rhinovirus sp.); experiment: Inhibition of Rhinovirus B14 capsid infected in human HeLa Rh cells assessed as number of wells with full cytopathic effect at EC50 concentration after 1st passage measured after 3 days by MTS assay relative to control; type: cell-based; design: scale not given: the % may be the effect or the level left; method in brief: as §1
[18] = Cytotoxicity against human HeLa Rh cells assessed as reduction in cell viability after 3 days by MTS assay; type: cell-based
[19] = target: T1, VP1 capsid protein (Human rhinovirus sp.); experiment: Inhibition of Rhinovirus B14 capsid infected in human HeLa Rh cells assessed as number of wells with full cytopathic effect at 2 times EC50 concentration after 4th passage measured after 3 days by MTS assay relative to control; type: cell-based; design: scale not given: the % may be the effect or the level left; method in brief: as §1
[20] = target: T1, VP1 capsid protein (Human rhinovirus sp.); experiment: Inhibition of Rhinovirus B14 capsid infected in human HeLa Rh cells assessed as number of wells with full cytopathic effect at EC50 concentration after 4th passage measured after 3 days by MTS assay relative to control; type: cell-based; design: scale not given: the % may be the effect or the level left; method in brief: as §1
rhinovirus B14 [21] = experiment: Inhibition of Rhinovirus B14 capsid infected in human HeLa Rh cells assessed as number of wells with full cytopathic effect at 4 times EC50 concentration after 2nd passage measured after 3 days by MTS assay relative to control; type: functional; design: scale not given: the % may be the effect or the level left; method in brief: as §1

What does the source list for `Cn1cc(-c2ccc(CC(O)c3ccc(-n4cccn4)cc3)c([N+](=O)[O-])c2)cn1` (racemic)?
Activity [1]: 0%; selectivity ratio [2]: 1240 to 5000; Activity [3]: 0%; inhibition [4]: Active; inhibition [5]: Active; Activity [6]: 50%; Activity [7]: 0%; Activity (rhinovirus B14 [8]): Active; Activity (rhinovirus B14 [9]): inactive; inhibition [10]: Active; inhibition [11]: inactive; Activity [12]: 0%; inhibition [13]: inactive; Activity [14]: 0%; Activity [15]: 0%; Activity [16]: 0%; Activity [17]: 0%; CC50 at 72 h [18]: 247 to 1000 µM; Activity [19]: 50%; Activity [20]: 50%; Activity (rhinovirus B14 [21]): 0%
